Measurements published in ChEMBL document CHEMBL2057156, “Synthesis and biological evaluation of the first dual tyrosyl-DNA phosphodiesterase I (Tdp1)-topoisomerase I (Top1) inhibitors” (J Med Chem, 2012).
Calls of active or inactive are those of the source. The rule behind the calls is not given here.

Columns and labels:
[1] = target: T1, DNA topoisomerase 1 (Homo sapiens) (UniProt P11387); test: Inhibition of human recombinant Top1-mediated DNA cleavage by polyacrylamide gel electrophoresis relative to camptothecin; set-up: concentration or dose not given beside the values
T1 sequence (whole entry): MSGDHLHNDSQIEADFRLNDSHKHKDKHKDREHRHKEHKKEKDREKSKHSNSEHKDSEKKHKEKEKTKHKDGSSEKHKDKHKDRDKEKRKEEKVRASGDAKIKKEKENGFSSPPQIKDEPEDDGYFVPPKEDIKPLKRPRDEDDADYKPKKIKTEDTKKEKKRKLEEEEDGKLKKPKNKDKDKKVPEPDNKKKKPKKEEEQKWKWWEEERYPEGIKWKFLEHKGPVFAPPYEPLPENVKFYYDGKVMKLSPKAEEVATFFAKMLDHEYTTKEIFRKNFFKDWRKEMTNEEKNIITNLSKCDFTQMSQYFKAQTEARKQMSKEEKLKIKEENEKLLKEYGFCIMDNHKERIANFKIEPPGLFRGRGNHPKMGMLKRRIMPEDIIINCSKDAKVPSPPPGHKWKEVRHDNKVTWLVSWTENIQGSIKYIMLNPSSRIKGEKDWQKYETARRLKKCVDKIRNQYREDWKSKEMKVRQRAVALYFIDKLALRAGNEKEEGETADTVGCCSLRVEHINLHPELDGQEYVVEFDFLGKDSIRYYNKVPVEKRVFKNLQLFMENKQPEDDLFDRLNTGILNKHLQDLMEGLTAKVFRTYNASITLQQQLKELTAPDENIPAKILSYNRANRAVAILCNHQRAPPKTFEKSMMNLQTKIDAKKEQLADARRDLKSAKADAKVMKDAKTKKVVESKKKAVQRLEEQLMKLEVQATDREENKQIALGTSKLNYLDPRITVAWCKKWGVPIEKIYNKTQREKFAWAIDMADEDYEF
Method in brief: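 Baculovirus-purified human recombinant Top1 was incubated for 20 min at 25 °C, with compounds at various concentrations, with about 2 nM of a 117-bp oligonucleotide 3′-end-labeled with [α-³²P]dGTP. Reactions were stopped with 0.5% SDS and run on 20% denaturing PAGE. Cleavage bands were phosphorimaged and graded semiquantitatively against 1 μM camptothecin.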

[2] = target: Tyrosyl-DNA phosphodiesterase 1 (Homo sapiens, UniProt Q9NUW8); test: Inhibition of human recombinant Tdp1 using 5'-[32P]-labeled single-stranded DNA oligonucleotide containing 3'-phosphotyrosine as substrate assessed as prevention of generation of oligonucleotide with free 3'-phosphate after 15 mins by PAGE analysis
Sequence of Tyrosyl-DNA phosphodiesterase 1 (Q9NUW8 whole entry): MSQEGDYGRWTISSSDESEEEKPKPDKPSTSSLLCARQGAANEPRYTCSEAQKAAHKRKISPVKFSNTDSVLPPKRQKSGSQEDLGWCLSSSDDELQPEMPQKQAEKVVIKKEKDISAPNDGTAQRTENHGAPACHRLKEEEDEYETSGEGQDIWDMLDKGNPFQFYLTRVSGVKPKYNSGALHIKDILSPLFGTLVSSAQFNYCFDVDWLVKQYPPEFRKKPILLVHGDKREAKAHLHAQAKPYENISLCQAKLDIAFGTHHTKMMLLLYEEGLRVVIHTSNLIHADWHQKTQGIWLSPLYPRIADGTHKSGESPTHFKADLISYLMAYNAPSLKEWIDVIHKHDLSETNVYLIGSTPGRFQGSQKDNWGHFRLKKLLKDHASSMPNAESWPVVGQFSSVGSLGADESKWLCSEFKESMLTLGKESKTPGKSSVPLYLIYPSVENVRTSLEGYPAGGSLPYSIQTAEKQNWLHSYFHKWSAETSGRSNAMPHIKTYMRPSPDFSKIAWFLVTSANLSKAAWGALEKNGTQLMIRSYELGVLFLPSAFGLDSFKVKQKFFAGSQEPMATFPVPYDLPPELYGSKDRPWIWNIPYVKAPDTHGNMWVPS

Structure (SMILES)	inhibition [1]	IC50 [2] [µM]	inhibition ([1]; concentration not given here) [%]
Cc1ccc(S(=O)(=O)NCCCCCCCn2c3c(c4ccccc4c2=O)C(=O)c2ccccc2-3)cc1	inactive	> 111	
Cc1ccc(S(=O)(=O)NCCCCCCCCCCn2c3c(c4ccccc4c2=O)C(=O)c2ccccc2-3)cc1	inactive	> 111	
CS(=O)(=O)NCCCCCCCCCCCn1c2c(c3ccccc3c1=O)C(=O)c1ccccc1-2	inactive	> 111	
O=C1c2ccccc2-c2c1c1ccccc1c(=O)n2CCCCCCCCCCn1c2c(c3ccccc3c1=O)C(=O)c1ccccc1-2		> 111	
O=C1c2ccccc2-c2c1c1ccccc1c(=O)n2CCCCCCCCCCCCNS(=O)(=O)c1ccc(Br)cc1	inactive	> 111	
Cc1ccc(S(=O)(=O)NCCCCn2c3c(c4ccccc4c2=O)C(=O)c2ccccc2-3)cc1	inactive	> 111	
O=C1c2ccccc2-c2c1c1ccccc1c(=O)n2CCCCCCNS(=O)(=O)c1ccc(Br)cc1	inactive	> 111	
O=C1c2ccccc2-c2c1c1ccccc1c(=O)n2CCNS(=O)(=O)c1ccccc1	inactive	> 111	
CS(=O)(=O)NCCCn1c2c(c3ccccc3c1=O)C(=O)c1ccccc1-2	inactive	> 111	
CS(=O)(=O)NCCCCCCCCCCCCn1c2c(c3ccccc3c1=O)C(=O)c1ccccc1-2	inactive	> 111	
Cc1ccc(S(=O)(=O)NCCCCCCCCn2c3c(c4ccccc4c2=O)C(=O)c2ccccc2-3)cc1	inactive	> 111	
Cc1ccc(S(=O)(=O)NCCn2c3c(c4ccccc4c2=O)C(=O)c2ccccc2-3)cc1	inactive	> 111	
CS(=O)(=O)NCCCCCCCCCn1c2c(c3ccccc3c1=O)C(=O)c1ccccc1-2	inactive	> 111	
Cc1ccc(S(=O)(=O)OCCCCn2c3c(c4ccccc4c2=O)C(=O)c2ccccc2-3)cc1		> 111	
O=C1c2ccccc2-c2c1c1ccccc1c(=O)n2CCCCCCCCCCCCn1c2c(c3ccccc3c1=O)C(=O)c1ccccc1-2		> 111	
O=C1c2ccccc2-c2c1c1ccccc1c(=O)n2CCCCCCCNS(=O)(=O)c1ccccc1	inactive	> 111	
Cc1ccc(S(=O)(=O)NCCCn2c3c(c4ccccc4c2=O)C(=O)c2ccccc2-3)cc1	inactive	> 111	
O=C1c2ccccc2-c2c1c1ccccc1c(=O)n2CCCCCCCNS(=O)(=O)c1ccc(Br)cc1	inactive	> 111	
O=C1c2ccccc2-c2c1c1ccccc1c(=O)n2CCCCCCCCNS(=O)(=O)c1ccc(Br)cc1	inactive	> 111	
O=C1c2ccccc2-c2c1c1ccccc1c(=O)n2CCCCCCCCCCCNS(=O)(=O)c1ccc(Br)cc1	inactive	> 111	
O=C1c2ccccc2-c2c1c1ccccc1c(=O)n2CCO		> 111	
O=C1c2ccccc2-c2c1c1ccccc1c(=O)n2CCCNCCCNCCCn1c2c(c3ccccc3c1=O)C(=O)c1ccccc1-2		1.52	100
O=C1c2ccccc2-c2c1c1ccccc1c(=O)n2CCCCCCCCCNS(=O)(=O)c1ccc(Br)cc1	inactive	> 111	

The next lines start with results.

inhibition [1]	IC50 [2] [µM]	Structure (SMILES)	inhibition ([1]; concentration not given here) [%]
inactive	> 111	CS(=O)(=O)NCCCCCCn1c2c(c3ccccc3c1=O)C(=O)c1ccccc1-2	
inactive	> 111	O=C1c2ccccc2-c2c1c1ccccc1c(=O)n2CCCCCNS(=O)(=O)c1ccc(Br)cc1	
inactive	> 111	Cc1ccc(S(=O)(=O)NCCCCCCCCCn2c3c(c4ccccc4c2=O)C(=O)c2ccccc2-3)cc1	
inactive	> 111	CS(=O)(=O)NCCCCCCCn1c2c(c3ccccc3c1=O)C(=O)c1ccccc1-2	
inactive	> 111	Cc1ccc(S(=O)(=O)NCCCCCCCCCCCn2c3c(c4ccccc4c2=O)C(=O)c2ccccc2-3)cc1	
	> 111	Cc1ccc(S(=O)(=O)OCCCCCn2c3c(c4ccccc4c2=O)C(=O)c2ccccc2-3)cc1	
	> 111	Cc1ccc(S(=O)(=O)OCCCCCCn2c3c(c4ccccc4c2=O)C(=O)c2ccccc2-3)cc1	
inactive	> 111	Cc1ccc(S(=O)(=O)NCCCCCn2c3c(c4ccccc4c2=O)C(=O)c2ccccc2-3)cc1	
inactive	> 111	O=C1c2ccccc2-c2c1c1ccccc1c(=O)n2CCCNS(=O)(=O)c1ccccc1	
inactive	> 111	O=C1c2ccccc2-c2c1c1ccccc1c(=O)n2CCCCCCCCCNS(=O)(=O)c1ccccc1	
	> 111	Cc1ccc(S(=O)(=O)OCCCCCCCn2c3c(c4ccccc4c2=O)C(=O)c2ccccc2-3)cc1	
inactive	> 111	O=C1c2ccccc2-c2c1c1ccccc1c(=O)n2CCCCCNS(=O)(=O)c1ccccc1	
inactive	> 111	O=C1c2ccccc2-c2c1c1ccccc1c(=O)n2CCCCCCCCCCNS(=O)(=O)c1ccc(Br)cc1	
inactive	> 111	CS(=O)(=O)NCCCCCCCCCCn1c2c(c3ccccc3c1=O)C(=O)c1ccccc1-2	
	> 111	Cc1ccc(S(=O)(=O)OCCCn2c3c(c4ccccc4c2=O)C(=O)c2ccccc2-3)cc1	
inactive	> 111	O=C1c2ccccc2-c2c1c1ccccc1c(=O)n2CCCCCCCCCCCNS(=O)(=O)c1ccccc1	
inactive	> 111	CS(=O)(=O)NCCCCn1c2c(c3ccccc3c1=O)C(=O)c1ccccc1-2	
inactive	> 111	O=C1c2ccccc2-c2c1c1ccccc1c(=O)n2CCCCCCNS(=O)(=O)c1ccccc1	
inactive	> 111	CS(=O)(=O)NCCn1c2c(c3ccccc3c1=O)C(=O)c1ccccc1-2	
	> 111	O=C1c2ccccc2-c2c1c1ccccc1c(=O)n2CCCO	
	> 111	O=C1c2ccccc2-c2c1c1ccccc1c(=O)n2CCCCO	
inactive	> 111	O=C1c2ccccc2-c2c1c1ccccc1c(=O)n2CCCCCCCCNS(=O)(=O)c1ccccc1	
inactive	> 111	O=C1c2ccccc2-c2c1c1ccccc1c(=O)n2CCCCNS(=O)(=O)c1ccccc1	
	> 111	O=C1c2ccccc2-c2c1c1ccccc1c(=O)n2CCCCCO	
inactive	> 111	CS(=O)(=O)NCCCCCn1c2c(c3ccccc3c1=O)C(=O)c1ccccc1-2	
inactive	> 111	O=C1c2ccccc2-c2c1c1ccccc1c(=O)n2CCCCNS(=O)(=O)c1ccc(Br)cc1	
inactive	> 111	O=C1c2ccccc2-c2c1c1ccccc1c(=O)n2CCCNS(=O)(=O)c1ccc(Br)cc1	
inactive	> 111	Cc1ccc(S(=O)(=O)NCCCCCCn2c3c(c4ccccc4c2=O)C(=O)c2ccccc2-3)cc1	
	> 111	O=C1c2ccccc2-c2c1c1ccccc1c(=O)n2CCCCCCCCCCCn1c2c(c3ccccc3c1=O)C(=O)c1ccccc1-2	
inactive	> 111	CS(=O)(=O)NCCCCCCCCn1c2c(c3ccccc3c1=O)C(=O)c1ccccc1-2	
